Test results taken from ChEMBL document CHEMBL4715860 (J Med Chem, 2020).
The source made the active and inactive calls. The rule behind the calls is not given here.

Columns and labels:
Mus musculus [1] = assay: Protection against Tsc1-GFAP knockout induced mortality in Balb/c mouse assessed as increase in survival rate at 100 mg/kg, po administered as single dose; format: functional, organism-based
[2] = Toxicity in po dosed Balb/c nude mouse administered once daily for 14 days measured for 7 days starting from post last dose; format: organism-based; settings: in vivo, time 21 day
Outline: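 Nontumor-bearing female BALB/c nude mice dosed p.o. once daily for 14 days at 100, 150 or 200 mg/kg (n = 3 each), with vehicle of 20% Captisol in water (n = 1). Body weight change followed, with animals evaluated for 7 days after dosing to set the maximum tolerated dose.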

[3] = Toxicity in Tsc1-GFAP knockout Balb/c mouse assessed as change in body weight at 50 to 100 mg/kg, po; format: organism-based; settings: in vivo, dose 50-100 mg/kg
[4] = Toxicity in Tsc1-GFAP knockout Balb/c mouse assessed as survival rate administered orally once a day measured post last dose; settings: in vivo, po, dose 50-100 mg/kg
Outline: (§1)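 Tsc1GFAPCKO mice (Tsc1 conditionally inactivated mainly in glia). Oral dosing from P21 at 10, 25, 50 mg/kg qd or 50 mg/kg bid, n = 7–10 per group. Controls were vehicle and a comparator at 10 mg/kg. Body weight tracked. Survival followed from P21 to death or censoring at P90, compared by log-rank test.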

[5] = Metabolic stability in Beagle dog hepatocytes assessed as parent compound remaining at 5 uM incubated for 3 hrs by LC-MS analysis; format: ADME, cell-based, Canis lupus familiaris, Hepatocyte; settings: read-out: Stabilty
Outline: (§2)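 Cryopreserved primary hepatocytes in suspension (CD-1 mouse, Sprague-Dawley rat, Beagle dog, human). Compound diluted from 10 mM DMSO stock to 5 μM final. Sampled at 0, 15, 60, 90 and 180 min, protein precipitated with ACN plus internal standard, supernatant analysed by LC−MS. Run in duplicate. 7-ethoxycoumarin as positive control. Hepatocyte-free medium incubations as negative control.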

[6] = Metabolic stability in CD1 mouse hepatocytes assessed as parent compound remaining at 5 uM incubated for 3 hrs by LC-MS analysis; format: ADME, cell-based, Hepatocyte; settings: read-out: Stabilty; outline: as §2
Mus musculus [7] = assay: Protection against Tsc1-GFAP knockout induced mortality in Balb/c mouse assessed as increase in survival rate administered orally twice a day measured post last dose; format: functional, organism-based; outline: as §1
[8] = Metabolic stability in human hepatocytes assessed as parent compound remaining at 5 uM incubated for 3 hrs by LC-MS analysis; format: ADME, cell-based, Hepatocyte; settings: read-out: Stabilty; outline: as §2
[9] = Metabolic stability in Sprague-Dawley rat hepatocytes assessed as parent compound remaining at 5 uM incubated for 3 hrs by LC-MS analysis; format: ADME, cell-based, Hepatocyte; settings: read-out: Stabilty; outline: as §2
[10] = AUC (0 to 8 hrs) in C57BL/6J mouse brain at 10 mg/kg, po administered as single dose by mass spectrometry based UHPLC analysis; format: ADME, organism-based; design: time < 8 hr, route oral, dose 10 mg/kg
Outline: (§3)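 Female C57BL/6J mice, one oral dose of 10 mg/kg in 20% Captisol; plasma and brain levels over time, n = 3 per time point (mean).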

[11] = Elimination half life in C57BL/6J mouse brain at 10 mg/kg, po administered once a day for 4 consecutive days by mass spectrometry based UHPLC analysis; format: ADME, organism-based; settings: time 4 day, read-out: beta t1/2 (converted)
Outline: (§4)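 Female C57BL/6J mice given 10 mg/kg p.o. in 20% Captisol once daily for 4 consecutive days. Plasma and brain sampled after the final dose on day 4, n = 3 per time point.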

[12] = Tmax in C57BL/6J mouse plasma at 10 mg/kg, po administered once a day for 4 consecutive days by mass spectrometry based UHPLC analysis; format: ADME, organism-based; settings: time 4 day
Outline: (§5)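 Female C57BL/6J mice dosed orally at 10 mg/kg in 20% Captisol, either once or once daily for 4 days with sampling after the last dose on day 4. Plasma and brain concentrations followed over time. Tmax taken from at least 3 time points.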

Mus musculus [13] = assay: In vivo inhibition of mTORC1 signalling in C57BL/6J mouse assessed as reduction in RPS6 phosphorylation at S235/236 residue in cortex at 10 mg/kg, po incubated for 30 mins by Western blot analysis; format: functional, organism-based
[14] = Tmax in C57BL/6J mouse brain at 10 mg/kg, po administered as single dose by mass spectrometry based UHPLC analysis; format: ADME, organism-based; outline: as §5
[15] = Cmax in C57BL/6J mouse plasma at 10 mg/kg, po administered as single dose by mass spectrometry based UHPLC analysis; format: ADME, organism-based; design: route oral, dose 10 mg/kg; outline: as §3
[16] = Elimination half life in C57BL/6J mouse plasma at 10 mg/kg, po administered as single dose by mass spectrometry based UHPLC analysis; format: ADME, organism-based; settings: read-out: beta t1/2 (converted); outline: as §3
[17] = Tmax in C57BL/6J mouse plasma at 10 mg/kg, po administered as single dose by mass spectrometry based UHPLC analysis; format: ADME, organism-based; outline: as §5
[18] = Cmax in C57BL/6J mouse brain at 10 mg/kg, po administered once a day for 4 consecutive days by mass spectrometry based UHPLC analysis; format: ADME, organism-based; design: route oral, dose 10 mg/kg, time 4 day; outline: as §4
[19] = Cmax in C57BL/6J mouse plasma at 10 mg/kg, po administered once a day for 4 consecutive days by mass spectrometry based UHPLC analysis; format: ADME, organism-based; design: route oral, dose 10 mg/kg, time 4 day; outline: as §4
Mus musculus [20] = assay: In vivo inhibition of PI3Kalpha in C57BL/6J mouse assessed as increase in plasma glucose concentration at 10 mg/kg, po measured after 8 hrs by glucoseoxidase-peroxide coupled colorimetric assay; format: functional, organism-based
[21] = Toxicity in Tsc1-GFAP knockout Balb/c mouse assessed as change in body weight at 10 mg/kg, po; format: organism-based; settings: in vivo
Outline: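 Tsc1GFAPCKO mice dosed orally from P21 at 10, 25, 50 mg/kg or 50 mg/kg bid. Body weight tracked during the survival study; mean ± SEM.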

[22] = Clearance in C57BL/6J mouse plasma at 10 mg/kg, po administered as single dose by mass spectrometry based UHPLC analysis; format: ADME, organism-based; outline: as §3
Mus musculus [23] = assay: Protection against Tsc1-GFAP knockout induced mortality in Balb/c mouse assessed as increase in survival rate at 10 mg/kg, po administered as single dose; format: functional, organism-based
[24] = Tmax in C57BL/6J mouse brain at 10 mg/kg, po administered once a day for 4 consecutive days by mass spectrometry based UHPLC analysis; format: ADME, organism-based; settings: time 4 day; outline: as §5
[25] = Clearance in C57BL/6J mouse plasma at 10 mg/kg, po administered once a day for 4 consecutive days by mass spectrometry based UHPLC analysis; format: ADME, organism-based; settings: time 4 day; outline: as §4
[26] = AUC (0 to 8 hrs) in C57BL/6J mouse plasma at 10 mg/kg, po administered once a day for 4 consecutive days by mass spectrometry based UHPLC analysis; format: ADME, organism-based; design: route oral, time 4 day, dose 10 mg/kg; outline: as §4
[27] = Cmax in C57BL/6J mouse brain at 10 mg/kg, po administered as single dose by mass spectrometry based UHPLC analysis; format: ADME, organism-based; design: route oral, dose 10 mg/kg; outline: as §3
[28] = Elimination half life in C57BL/6J mouse plasma at 10 mg/kg, po administered once a day for 4 consecutive days by mass spectrometry based UHPLC analysis; format: ADME, organism-based; settings: time 4 day, read-out: beta t1/2 (converted); outline: as §4
[29] = AUC (0 to 8 hrs) in C57BL/6J mouse brain at 10 mg/kg, po administered once a day for 4 consecutive days by mass spectrometry based UHPLC analysis; format: ADME, organism-based; design: route oral, time 4 day, dose 10 mg/kg; outline: as §4
[30] = AUC (0 to 8 hrs) in C57BL/6J mouse plasma at 10 mg/kg, po administered as single dose by mass spectrometry based UHPLC analysis; format: ADME, organism-based; design: time < 8 hr, route oral, dose 10 mg/kg; outline: as §3
Mus musculus [31] = assay: In vivo inhibition of PI3Kalpha C57BL/6J mouse assessed as increase in plasma insulin concentration at 10 mg/kg, po measured after 8 hrs by ELISA; format: functional, organism-based

SMILES: Nc1cc(C(F)F)c(-c2nc(N3C4CCC3COC4)nc(N3C4CCC3COC4)n2)cn1
- Activity (Mus musculus [1]): Active
- MTD at 504 h [2]: 150 mg/kg
- Activity [3]: Non-Toxic
- Activity [4]: Dose-dependent effect
- remaining at 3 h, 5 µM [5]: > 59.9%
- remaining at 3 h, 5 µM [6]: > 59.9%
- Activity (Mus musculus [7]): Dose-dependent effect
- remaining at 3 h, 5 µM [8]: 27.8%
- remaining at 3 h, 5 µM [9]: > 59.9%

SMILES: CO[C@H]1C[C@@H]2CC[C@@H](C)[C@@](O)(O2)C(=O)C(=O)N2CCCC[C@H]2C(=O)O[C@H]([C@H](C)C[C@@H]2CC[C@@H](OCCO)[C@H](OC)C2)CC(=O)[C@H](C)/C=C(\C)[C@@H](O)[C@@H](OC)C(=O)[C@H](C)C[C@H](C)/C=C/C=C/C=C/1C [EVEROLIMUS]
- AUC(0-t) at 8 h [10]: 0.804 µg·h/mL
- half-life [11]: 15.8 h
- Tmax [12]: 2 h
- inhibition (Mus musculus [13]): inactive
- Tmax [14]: 24 h
- Cmax [15]: 3.46 µg/mL
- half-life [16]: 6.5 h
- Tmax [17]: 0.5 h
- Cmax [18]: 0.043 µg/mL
- Cmax [19]: 3.94 µg/mL
- inhibition (Mus musculus [20]): inactive
- Activity [21]: Non-Toxic
- CL/F [22]: 0.276 L/h/kg
- Activity (Mus musculus [23]): Active
- Tmax [24]: 4 h
- CL/F [25]: 0.225 L/h/kg
- AUC at 96 h [26]: 42.3 µg·h/mL
- Cmax [27]: 0.057 µg/mL
- half-life [28]: 5.7 h
- AUC at 96 h [29]: 0.64 µg·h/mL
- AUC(0-t) at 8 h [30]: 33.6 µg·h/mL
- inhibition (Mus musculus [31]): inactive
